The EternaBench riboswitch data

Tested on: MS2 coat protein
Assay: apparent Kd, MS2 coat protein; higher = weaker binding; RNA-MaP array; FMN 200 µM where present
Summary of the method: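 Binding was read on Illumina sequencing-chip clusters where stalled E. coli RNA polymerase had transcribed each design. A titration of SNAP-549-labelled MS2 coat protein began at 0.7 or 1.5 nM and doubled to 3 µM, once without ligand and once with constant ligand, in 100 mM Tris-HCl pH 7.5, 80 mM KCl, 4 mM MgCl2, BSA, DTT, yeast tRNA and Tween-20. The apparent Kd is the median of filtered per-cluster binding-curve fits, based on green signal normalised to red-channel RNA signal and control-cluster median Fmax.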

[1] = designed as: ON switch for flavin mononucleotide, no ligand
[2] = ligand present: flavin mononucleotide, designed as: ON switch for flavin mononucleotide
[3] = designed as: OFF switch for flavin mononucleotide, no ligand
[4] = ligand present: flavin mononucleotide, designed as: OFF switch for flavin mononucleotide

| Sequence | apparent Kd [1] [nM] | apparent Kd [2] [nM] | apparent Kd [3] [nM] | apparent Kd [4] [nM] |
| --- | --- | --- | --- | --- |
| GUAGCUAUCGCAGGAUAUCCUCAGGCGAAAGCCACAUGAGGAUCACCCAUGUAAAUUAAGAAUUUGGAGAAGGGCGAUAGCUAC | 479 | 27.3 | – | – |
| AGUCAUACAGGAUAUACAUGAGGAUCACCCAUGUUUAUCCUACAUGGGUGAUCCUCAUGUAGAAGGGUAUGACA | – | – | 11.2 | 9.45 |
| UGGUACAUGAGGAUCACCCAUGUAAGAGCCCUCAUGCGAUGUAGAAGGAUAAUGCGAGUAGUGCUAUAGGAUAUACAUGAGUUU | – | – | 225 | 207 |
| AAAGUGUGAGGAUAUCCUGGGCUGGGCCGGGAGGUUCGGUUGGAGAAGGCACAUGAGGAUCACCCAUGUAACGG | – | – | 62.7 | 53.4 |
| AUUUAAAUGUCAGGAUAUGUUAGUUUAUACAUAGUAGAAGGGAUAAUUAUACUCAUGUACAUGAGGAUCACCCAUGUUAAAUAA | 206 | 107 | – | – |
| GGAAAGCAAGGAUAUGCAAACAAACAAACAAACAAAAGGGAACAUGAGGAUCACCCAUGUAGAAGGUGCAAACA | – | – | 40.8 | 32.5 |
| UCGAGUCAUGAGAAGGGUUGAUGUUACAUGAGGAUCACCCAUGUCAUGGGCAGGAUAUCAUUGACACGACUGUACCUCUCUUAC | 254 | 112 | – | – |
| GUAGGGUCAGGAUAUACGGGCGGGAGGAUGUAGUGGAGUUGGUAGAAGGGACAUGAGGAUCACCCAUGUGAGAA | – | – | 30.7 | 27.8 |
| ACCAGGGAUUCAGGAUAUAUUAGCCGAGGCCGCGUAGAAGGGAAAUCCUGACAUGAGGAUCACCCAUGUCGACCCGCCUUCCAC | 22.8 | 24.2 | – | – |
| CCCGCAACAUGAGGAUCACCCAUGUAGGAUAUCGCUAUUGUAAUCAUGAAACAUGAUUACAAUAGCGAGAAGGACAUAUGCGGG | – | – | 6.77 | 10.4 |
| GUAUGAGCGAUAGGAUAUACUGAGAUUGAAUGGGUAGAAGGAUUUCUUGUGGGAAAGACAUGAGGAUCACCCAUGUCGCGGACC | 299 | 176 | – | – |
| AAUAAACUCACAGGAUAUAGCAGAGGUCACGUGAACUUACAGGCGACGAUGCUAGAAGGGUGACCACAUGAGGAUCACCCAUGU | 862 | 135 | – | – |
| AUCAGCUCGUCAGGAUAUACAUUACUGCUUCGGCAGUGUAUUAAGAUCACAUGAGGAUCACCCAUGUAGAAGGGACGAGCUGAU | – | – | 23.2 | 124 |
| AGGAGGUGAGGAUAUGCUGCUCGUCACUUGCGUGAUGAGUAGCAGAAGGCACAUGAGGAUCACCCAUGUAAAGA | – | – | 117 | 105 |
| UGUGUCAUCGAGAAGGCCUCAACAUGAGGAUCACCCAUGUUGUAAUAUGGGAGGAUAUCGAUGAUACAGCUACGUUUCGUAGCC | 18.4 | 5.67 | – | – |
| GUAGCUAGUACAGGAUAUUAGUGCGUGUAGUAUUGAGAAGGGUACAUGAGGAUCACCCAUGUGAUCAAUCACUGUUAAGGUUGC | – | – | 221 | 177 |
| CGCAAUGAUAGAGGAUAUGUUUUACAUGAGGAUCACCCAUGUGUACAUGGAUUAAUAUAUAAGUAACAGAAGGCUAUUCAUGCG | – | – | 16.7 | 15.2 |
| GCACAUGGCAUAGGAUAUAGAAGUAUACAUUAUAUAGGUAGUGUCACAACACUAGAAGGAUGAAACAUGAGGAUCACCCAUGUA | 16.2 | 12.3 | – | – |
| GCAUGGUAUGAGAAGGCAUAUUUAAUCUAACAACAUGUUUACAUGAGGAUCACCCAUGUUACCAAUGAGGAUAUCAUACCGUGC | – | – | 7.31 | 7.28 |
| CUUUCGUGAGGAUAUGAGGCUUCGAUCGUGAGAUCGAGGCUACAGAAGGCACAUGAGGAUCACCCAUGUUCCUC | – | – | 30.9 | 392 |
| AGUAGGCAGUGAGGAUAUGUACUUGUAACGGUACAUGAGGAUCACCCAUGUGGUGGGAGUGGAGGACAGAAGGCACCGUUUGGG | 114 | 66.6 | – | – |
| AUUAUGACCGAGUUAUAGUUCCUAACAUGAGGAUCACCCAUGUAGGAUAUCAGCACGAUAAGUGCUGAGAAGGACAUCUCGGUC | – | – | 13.3 | 13.9 |
| GAAGAUAUAGGAUAUACAUGAGGAUCACCCAUGUGAGUACGCAAGGCUAGAUCGCUUUGUAGAAGGAUAUACCG | – | – | 38.5 | 40.8 |
| UAGAAGUCAGGAUAUCCAUGGCGGCACUUGCGUGGUGGCGUGGAGAAGGGACAUGAGGAUCACCCAUGUAAAGG | – | – | 148 | 174 |
| AGGAGGUUAGGAUAUGCUGCUCGUCACUUGCGUGAUGAGUAGCAGAAGGAACAUGAGGAUCACCCAUGUAAAGA | – | – | 29.7 | 35.1 |
| ACUUUACAUGAGGAUCACCCAUGUUUUGGUGGAUCAGGAUAUAAAUUGAAUGAGUUUUAGUUAGAAGGGAUAUUUA | 89.8 | 99 | – | – |
| AUUUUGCGAGGAUAUACAUGAGGAUCACCCAUGUACGCUCAGCAGGGUGAAGGCUCUUGUAGAAGGCGUUCUGA | – | – | 88.2 | 45.8 |
| UUUUAACAUGAGGAUCACCCAUGUGAGGAUAUCGUUUUUUUUAUUAAUAUUAAUAAAACGAGAAGGCACAUUUU | – | – | 149 | 149 |

| Sequence | apparent Kd [1] [nM] | apparent Kd [2] [nM] | apparent Kd [3] [nM] | apparent Kd [4] [nM] |
| --- | --- | --- | --- | --- |
| AGCUACGUUUCGUAGCAGUGUCAUCGAGAAGGCCUCAUAACAUGAGGAUCACCCAUGUUAGCAUGGGAGGAUAUCGAUGAUACA | 58.8 | 24.2 | – | – |
| AGGUCAACCACAGGAUAUGGCUAGCAUAGCUAGCCAGAAGGGUGGUCAUUUCCAUGUAAAUACAUGAGGAUCACCCAUGUAUCC | 126 | 41.1 | – | – |
| ACGGUGGUCACAGGAUAUCCGGCCCGCGUGCCUGGAGAAGGGUGACUCAGAACCACAUGAGGAUCACCCAUGUGCCUUACCGUA | 52.6 | 23.9 | – | – |
| AGUGUGUGGCAGGAUAUGCUAUUAAUUGGUGAAGCAGAAGGGUCUACAUGAGGAUCACCCAUGUAAGCGGUUGA | – | – | 39.7 | 190 |
| UUUUAGUCAGGAUAUCGUUAAUUUAAUUGUUUGUAUUAGUUCGAGAAGGGACAUGAGGAUCACCCAUGUAUUUU | – | – | 33.5 | 43 |
| AUUCGACAUGAGGAUCACCCAUGUAAGGAUAUGAUAGUUCUGAUAAGGGCUAGCCUAUUCAGAAGGUACGUGGC | – | – | 35.5 | 31.4 |
| GCCAACUCAUGAGGAUAUGGCACCUUAUUGGUGCCAGAAGGCGUGUCAAUUGACAUGAGGAUCACCCAUGUAUUAUAGUUGGCA | 446 | 70.3 | – | – |
| AACUGACGACAUCAGUUGCGUAGGCAGGAUAUACAUGAGGAUCACCCAUGUGCAUGAUGCUACGAGUAGAAGGGCCGAGGCGAU | – | – | 6.77 | 13.4 |
| UGAUUUCAUGUAGGAUAUGCUUGGCGUAGCUACGCAGAAGGACAUGAGGAUCACCCAUGUUUUAGCGUCUGAGUAUAGAUUCUU | – | – | 35.3 | 89.7 |
| AAAGAACAUGAGGAUCACCCAUGUGAGGAUAUGCGAAAACCGCUGGCGCACCAGACGGGCAGAAGGCAUAUGGU | – | – | 75.6 | 92.5 |
| UAAUUAUUUGUGGUAAUACACUAUGAGGAUAUCAAGGAAUAUAACAUGAGGAUCACCCAUGUGAAUGAGAAGGCAUUAUUUAUA | 14.9 | 9.81 | – | – |
| UUGGACUACGUAGGAUAUGUAGGAUAUUCCUACAUGAGGAUCACCCAUGUUAGCAUGGAAGAAGGACAGAAGGACGUGGUCCAU | 1360 | 15.8 | – | – |
| CGAUAUAUGAAGGGCAAAGGCCCACAUGAGGAUCACCCAUGUAGAAGGCGAUCCGCAACGCGGAUCGAGGAUAUAUAGUAUACA | – | – | 8.45 | 8.1 |
| UCAUUUUACACAGGAUAUACUCAUAUACAGUUGUUUGGCUCUUACAUGUUAGUAGAAGGGUGCAACAUGAGGAUCACCCAUGUA | 621 | 250 | – | – |
| CCAUAAAAGAUCCAAAAUUACAACAUGAGGAUCACCCAUGUGCAGGAUAUCGUGAAAGUAAAAUACGAGAAGGGCAAAAACUGC | – | – | 440 | 454 |
| GCUUUCGCAUGAGGAUAUGCUCGAGUUUAGAGAGCAGAAGGCAUGUCAUAAGACAUGAGGAUCACCCAUGUAGUUAAAAUUGCA | 164 | 10.7 | – | – |
| UCCUUCUGUUGAGGAUAUGUAAGACAGCGGCUGCUAUUACGGCACGCUGAUACAGAAGGCAACAUGAGGAUCACCCAUGUUCAA | – | – | 24.1 | 189 |
| CGAGUUUUUGAGAAGGCAUAUUAUAUUAUACCACAUGUUUACAUGAGGAUCACCCAUGUUUCCUAUGAGGAUAUCAGAAUAUCG | – | – | 11.8 | 10 |
| UUAACUCAUGUAGGAUAUGCAUGGCGAAGCUACGCAGAAGGACAUGAGGAUCACCCAUGUUCUAGCGUCUGGAUACAGAUGCAA | – | – | 56.1 | 227 |
| GGAGAGCAAGGAUAUACAUGAGGAUCACCCAUGUACGGUCAUUUGGGCAUGUCUGUAAGUAGAAGGUGUUUUGG | – | – | 45.2 | 58.5 |
| UAUAUAUAGUAAGGAUAUGUAUCUAUUUUAUAAACAGAAGGUACUGACAUGAGGAUCACCCAUGUUUUAGUGUGGGCAUGUAGA | – | – | 92.2 | 114 |
| UUGAUAAGGAGAGGAUAUGGACAUGAGGAUCACCCAUGUACAUGGGAAUAUUUACUGAAUUCUUACUAGAAGGCUUACAUAUUU | – | – | 15.7 | 13.3 |
| AUAUCUCUGUAAGGAUAUAGAUGGUGUAAGCCUCCGACAUGAGGAUCACCCAUGUUAUAUGUUGUCUAGAAGGUACAGUGUCGG | 1110 | 898 | – | – |
| AGCCUGAGUCGAGGAUAUUAUGGAUCAAUUAAUACAUGAGGAUCACCCAUGUAAUUAAUUUAACAUGAGAAGGUGACUCAGGCA | 11.3 | 12.9 | – | – |
| GACGAAUAGCUAGGAUAUCGUAAAUCAUUGGUAGUCUCUAUUCACAUGAGGAUCACCCAUGUAAUCGAGAAGGAGCACUCGUUC | – | – | 80.4 | 240 |
| UUCCGGCGUGUAGGAUAUGGAUCCGAUUAGGAUCCAGAAGGACAUGAGGAUCACCCAUGUACAUGUAAACAGUCAUCACCGGAA | – | – | 6.09 | 7.65 |
| ACGACUAGAGGAUAUACAUGAGGAUCACCCAUGUAACUGUCAGGAGACUGACGGAGAUGUAGAAGGCUAGUCGA | – | – | 16.6 | 39.2 |
